Experimental data published in ChEMBL document CHEMBL1128574, “Glycosylated peptide hormones: pharmacological properties and conformational studies of analogues of [1-desamino,8-D-arginine]vasopressin” (J Med Chem, 1995).
Bridge positions count the residues as written; N and C are the ends. Square brackets hold non-standard residues; d marks the D form. Peptide text beside a SMILES is read from it. * marks the point of attachment. X2 = CC(=O)OC[C@@H]1O[C@@H](*)[C@@H](OC(C)=O)[C@@H](OC(C)=O)[C@H]1OC(C)=O; X1 = OC[C@@H]1O[C@@H](*)[C@@H](O)[C@@H](O)[C@H]1O; Mpa = O=C(O)CCS

Tests used:
[1] = Bioavailability in rat administered i.d.; format: ADME, organism-based; settings: in vivo
Outline: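 Computed as (AUCii/doseii)/(AUCiv/doseiv). Anaesthetized male Sprague-Dawley rats received 100 μg intraintestinally into a cannulated jejunal segment or 1.0 μg iv via jugular vein, both in 0.9% NaCl. Plasma levels by RIA; AUC by trapezoidal rule.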

Rattus norvegicus [2] = test: Area under the curve administered intraintestinal in rats.; format: ADME, organism-based; settings: in vivo, other
Outline: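 Anaesthetized (Inactin) male Sprague-Dawley rats, 250–300 g, kept at 37 °C. 100 μg peptide in 1 mL 0.9% NaCl given into a cannulated, rinsed 15 cm small-intestine segment starting 10 cm distal to pylorus, after 30 min recovery. Carotid blood sampled, EDTA plasma assayed by RIA (antibody ADA 6). AUC by trapezoidal rule; mean ± SEM of n rats.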

Rattus norvegicus [3] = test: Area under the curve administered intravenously in rats.; format: ADME, organism-based; settings: in vivo, iv
Outline: (§1)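 Anaesthetized (Inactin) male Sprague-Dawley rats, 250–300 g. 1.0 μg peptide in 0.2 mL sterile 0.9% NaCl injected into a catheterized jugular vein. Carotid blood samples (0.2 mL) taken as EDTA plasma and quantified by RIA (ADA 6 antibody, [125I]Tyr2-DDAVP tracer). Half-life and trapezoidal AUC given as mean ± SEM of n rats.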

[4] = Cmax value administered intraintestinal in rats.; format: ADME, organism-based; settings: rat, in vivo
Outline: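 Anaesthetized (Inactin) male Sprague-Dawley rats, 250–300 g, 37 °C. 100 μg peptide in 1 mL 0.9% NaCl given into a cannulated 15 cm intestinal segment. Plasma peptide measured by RIA at set time points; the maximal plasma concentration is reported as mean ± SEM of n rats.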

[5] = Degradation in vitro by alpha-chymotrypsin.; format: ADME
Outline: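 Peptide (1 mM final) incubated with α-chymotrypsin (1 mg/mL final) at 37 °C in 25 mM Tris, 65 mM NaCl, 2.5 mM CaCl2, pH 7.8. Reaction stopped with ice-cold TCA and centrifuged. Remaining peptide measured over time by RP-HPLC against an enzyme-free reference, giving the half-life.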

[6] = Degradation in vitro by rat intestinal juice.; format: ADME, organism-based
Outline: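 Rat intestinal juice was a 0.9% NaCl rinse of a 10 cm small-intestine segment, centrifuged at 10000g and stored at −20 °C. Incubation matched the chymotrypsin assay (1 mM peptide, 37 °C, pH 7.8) except for 165 mM Tris. Juice amount was set to degrade DDAVP at 2%/min. Time course by RP-HPLC.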

[7] = Half life administered intravenously in rats.; format: ADME, organism-based; settings: rat, in vivo, iv; outline: as §1
[8] = Relative transport rate as the ratio of transport rate to that of PEG 1000.; format: ADME
Outline: (§2)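 Rat small-intestine pieces, about 35 cm distal to pylorus and free of Peyer's patches, mounted in a modified Ussing chamber (1.47 cm2) at 37 °C in oxygenated Krebs-Ringer, pH 7.4. Peptide, [3H]PEG 1000 and [14C]PEG 4000 added apically. Basolateral samples taken every 15 min and assayed by RIA or scintillation counting. Papp = (dQ/dt)/(A·C0), expressed relative to each PEG.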

[9] = Relative transport rate as the ratio of transport rate to that of PEG 4000.; format: ADME; outline: as §2
[10] = biological target: T1, Vasopressin receptor (Rattus norvegicus) (UniProt P48974+P30560+Q00788)
[11] = biological target: T1, Vasopressin receptor (Rattus norvegicus); test: Percent inhibition of vasopressin receptor agonistic activity in vivo in rats; format: functional, organism-based; settings: concentration not given here
Outline: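 Overnight-hydrated male Sprague-Dawley rats. Peptide injected 1 min before a fixed vasopressin dose, set per rat to give similar antidiuretic responses. Inhibition was read at a 330-fold molar excess over vasopressin as percent inhibition of the antidiuretic effect. Mean of two experiments.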

[12] = biological target: T1, Vasopressin receptor (Rattus norvegicus); test: Compound was tested in vitro for its ability to displace radioligand [3H]vasopressin from the vasopressin receptor in rat renal medullary membrane in absence of V1-antagonist; format: functional, cell membranes; settings: Renal medulla
Outline: (§3)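 Rat renal medullary membranes (250 μg protein) incubated for 120 min at room temperature with 1 nM [3H]vasopressin and increasing peptide concentrations, with or without 10 nM of the V1 antagonist [Phenylac1,D-Tyr(Me)2,Arg6,8,Lys-NH2 9]vasopressin. Membranes were pelleted and washed, and bound label was counted by liquid scintillation.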

[13] = biological target: T1, Vasopressin receptor (Rattus norvegicus); test: Compound was tested in vitro for its ability to displace radioligand [3H]vasopressin from the vasopressin receptor in rat renal medullary membrane in presence of V1-antagonist; format: functional, cell membranes; settings: Renal medulla; outline: as §3

Compound | bioavailability [1] | AUC (Rattus norvegicus [2]) | AUC (Rattus norvegicus [3]) | Cmax [4] | half-life [5] | half-life [6] | half-life [7] | Ratio [8] | Ratio [9] | Antidiuretic activity [10] | inhibition [11] | Displacement [12] | Displacement [13]
NC(=O)CNC(=O)[C@@H](CCCN=C(N)N)NC(=O)[C@@H]1CCCN1C(=O)[C@@H]1CSSCCC(=O)N[C@H](Cc2ccc(O)cc2)C(=O)N[C@@H](Cc2ccccc2)C(=O)N[C@@H](CO)C(=O)N[C@@H](CC(N)=O)C(=O)N1 | 0.5% | 2.35 ng·h/mL | 4.63 ng·h/mL | 1.4 ng/mL | 37 min | 280 min | 32 min | 0.62 | 1.66 | – | – | – | –
NC(=O)CNC(=O)[C@H](CCCN=C(N)N)NC(=O)[C@@H]1CCCN1C(=O)[C@@H]1CSSCCC(=O)N[C@H](Cc2ccc(O)cc2)C(=O)N[C@@H](Cc2ccccc2)C(=O)N[C@@H](CO)C(=O)N[C@@H](CC(N)=O)C(=O)N1 | – | – | – | – | – | – | – | – | – | 810 IU µM-1 | – | – | –
NC(=O)CNC(=O)[C@H](CCCN=C(N)N)NC(=O)[C@@H]1CCCN1C(=O)[C@@H]1CSSCCC(=O)N[C@@H](Cc2ccc(O)cc2)C(=O)N[C@@H](Cc2ccccc2)C(=O)N[C@@H](CO[C@@H]2O[C@@H](CO)[C@H](O)[C@H](O)[C@@H]2O)C(=O)N[C@@H](CC(N)=O)C(=O)N1 ([Mpa]YFS(X1)NCPRG-NH2; disulfide 1-6) | 1.6% | 5.75 ng·h/mL | 3.52 ng·h/mL | 2.5 ng/mL | 37 min | 320 min | 20 min | 0.96 | 2.56 | 0.06 IU µM-1 | 4% | 55% | 55%
CC(=O)OC[C@@H]1O[C@@H](OC[C@@H]2NC(=O)[C@H](Cc3ccccc3)NC(=O)[C@H](Cc3ccc(O)cc3)NC(=O)CCSSC[C@@H](C(=O)N3CCC[C@H]3C(=O)N[C@@H](CCCN=C(N)N)C(=O)NCC(N)=O)NC(=O)[C@H](CC(N)=O)NC2=O)[C@@H](OC(C)=O)[C@@H](OC(C)=O)[C@H]1OC(C)=O ([Mpa]YFS(X2)NCPRG-NH2; disulfide 1-6) | 2.1% | 10.3 ng·h/mL | 4.97 ng·h/mL | 3.6 ng/mL | 180 min | 230 min | 35 min | 1.09 | 2.83 | 0.31 IU µM-1 | 3% | 45% | 45%
NC(=O)CC[C@@H]1NC(=O)[C@H](Cc2ccccc2)NC(=O)[C@H](Cc2ccc(O)cc2)NC(=O)CCSSC[C@@H](C(=O)N2CCC[C@H]2C(=O)N[C@H](CCCN=C(N)N)C(=O)NCC(N)=O)NC(=O)[C@H](CC(N)=O)NC1=O [DESMOPRESSIN] | 0.1% | 0.867 ng·h/mL | 7.65 ng·h/mL | 0.8 ng/mL | 13 min | 20 min | 39 min | 0.57 | 1.57 | – | – | – | –
